Common to all, as to type: functional
For test [1], the system named is Pseudomonas aeruginosa. Kind of test: Antimicrobial activity against beta-lactam resistant Pseudomonas aeruginosa PAOD3 harboring oprD spontaneous mutant selected in vitro after antipseudomonal treatment of intensive care unit patient by broth microdilution method. The method, boiled down: (§1)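 Broth microdilution MICs per CLSI M100-S18, over 0.12 to 256 μg/ml. Strains are PAO1 and its mutants. oprD mutants were selected overnight on Mueller-Hinton agar with 4 μg/ml imipenem, passaged antibiotic-free, then confirmed by oprD amplification and sequencing. PAO1 and ATCC 27853 were run alongside as quality controls.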

For test [2], the system named is Pseudomonas aeruginosa. Kind of test: Antimicrobial activity against beta-lactam resistant beta-lactam resistant Pseudomonas aeruginosa PAOD3 harboring oprD spontaneous mutant and deficient in ampD gene selected in vitro after antipseudomonal treatment of intensive care unit patient by broth microdilution method. In a few lines: as §1
Test [3] concerns Pseudomonas aeruginosa. Kind of test: Antimicrobial activity against beta-lactam resistant Pseudomonas aeruginosa PAO1 by broth microdilution method. The method, boiled down: as §1
The subject of test [4] is Pseudomonas aeruginosa. Kind of test: Antimicrobial activity against beta-lactam resistant Pseudomonas aeruginosa PAO1 deficient in ampD and dacB gene selected in vitro after antipseudomonal treatment of intensive care unit patient by broth microdilution method. The method, boiled down: as §1
Test [5] concerns Pseudomonas aeruginosa. The test is described as follows: Antimicrobial activity against beta-lactam resistant Pseudomonas aeruginosa PAOD1 harboring oprD spontaneous mutant and deficient in dacB gene selected in vitro after antipseudomonal treatment of intensive care unit patient by broth microdilution method. The method, boiled down:
as §1

The test system of test [6] is Pseudomonas aeruginosa. The test is described as follows: Antimicrobial activity against beta-lactam resistant Pseudomonas aeruginosa PA01 deficient in dacB gene by broth microdilution method. The method, boiled down:
as §1

Test [7] deals with Pseudomonas aeruginosa. Kind of test: Antimicrobial activity against beta-lactam resistant Pseudomonas aeruginosa PAOD3 harboring oprD spontaneous mutant and deficient in dacB gene selected in vitro after antipseudomonal treatment of intensive care unit patient by broth microdilution method. The method, boiled down:
as §1

For test [8], the system named is Pseudomonas aeruginosa. The test is described as follows: Antimicrobial activity against beta-lactam resistant Pseudomonas aeruginosa PAOD2 harboring oprD spontaneous mutant and deficient in dacB gene selected in vitro after antipseudomonal treatment of intensive care unit patient by broth microdilution method. The method, boiled down: as §1
Test [9] deals with Pseudomonas aeruginosa. The test is described as follows: Antimicrobial activity against beta-lactam resistant Pseudomonas aeruginosa PAO1 deficient in ampD and ampDh3 gene selected in vitro after antipseudomonal treatment of intensive care unit patient by broth microdilution method. In a few lines: as §1
Test [10] has as its system Pseudomonas aeruginosa. The test is described as follows: Antimicrobial activity against beta-lactam resistant Pseudomonas aeruginosa PAOD2 harboring oprD spontaneous mutant selected in vitro after antipseudomonal treatment of intensive care unit patient by broth microdilution method. In a few lines: as §1
In test [11] the test system is Pseudomonas aeruginosa. The test is described as follows: Antimicrobial activity against beta-lactam resistant Pseudomonas aeruginosa PAOD1 harboring oprD spontaneous mutant and deficient in ampD gene selected in vitro after antipseudomonal treatment of intensive care unit patient by broth microdilution method. In a few lines:
as §1

Test [12] relates to Pseudomonas aeruginosa. The test is described as follows: Antimicrobial activity against beta-lactam resistant Pseudomonas aeruginosa PAO1 deficient in ampD, […] gene selected in vitro after antipseudomonal treatment of intensive care unit patient by broth microdilution method. The method, boiled down: as §1
Test [13] concerns Pseudomonas aeruginosa. Kind of test: Antimicrobial activity against Pseudomonas aeruginosa clinical isolate assessed as resistant isolates selected in vitro after antipseudomonal treatment of intensive care unit patient by CLSI method.
Test [14] has as its system Pseudomonas aeruginosa. Kind of test: Antimicrobial activity against beta-lactam resistant Pseudomonas aeruginosa PAOD2 harboring oprD spontaneous mutant and deficient in ampD gene by selected in vitro after antipseudomonal treatment of intensive care unit patient by broth microdilution method. The method, boiled down: as §1
For test [15], the system named is Pseudomonas aeruginosa. The test is described as follows: Antimicrobial activity against beta-lactam resistant Pseudomonas aeruginosa PAOD1 harboring oprD spontaneous mutant selected in vitro after antipseudomonal treatment of intensive care unit patient by broth microdilution method. In a few lines:
as §1

In test [16] the test system is Pseudomonas aeruginosa. Kind of test: Antimicrobial activity against beta-lactam resistant Pseudomonas aeruginosa PAO1 deficient in ampD gene selected in vitro after antipseudomonal treatment of intensive care unit patient by broth microdilution method. The method, boiled down: as §1
The test system of test [17] is Pseudomonas aeruginosa. Kind of test: Induction of ampC expression in beta-lactam resistant Pseudomonas aeruginosa PAO1 deficient in ampD, […] gene selected in vitro after antipseudomonal treatment of intensive care unit patient at 50 ug/mL. The method, boiled down:
(§2)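 ampC expression measured by real-time RT-PCR in PAO1 and its mutants, under basal conditions and after induction with 50 μg/ml cefoxitin.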

Test [18] concerns Pseudomonas aeruginosa. Kind of test: Induction of ampC expression in beta-lactam resistant Pseudomonas aeruginosa PAO1 deficient in ampD and ampDh3 gene selected in vitro after antipseudomonal treatment of intensive care unit patient at 50 ug/mL. In a few lines: as §2
For test [19], the system named is Pseudomonas aeruginosa. The test is described as follows: Induction of ampC expression in beta-lactam resistant Pseudomonas aeruginosa PAO1 deficient in ampD gene selected in vitro after antipseudomonal treatment of intensive care unit patient at 50 ug/mL. The method, boiled down: as §2
For test [20], the system named is Pseudomonas aeruginosa. Kind of test: Induction of ampC expression in beta-lactam resistant Pseudomonas aeruginosa PA01 deficient in dacB gene at 50 ug/mL. The method, boiled down: as §2
Test [21] deals with Pseudomonas aeruginosa. Kind of test: Induction of ampC expression in beta-lactam resistant Pseudomonas aeruginosa PAO1 deficient in ampD and dacB gene selected in vitro after antipseudomonal treatment of intensive care unit patient at 50 ug/ml. In a few lines: as §2
Test [22] has as its system Pseudomonas aeruginosa. The test is described as follows: Induction of ampC expression in beta-lactam resistant Pseudomonas aeruginosa PAO1 at 50 ug/mL. In a few lines: as §2

Converted amounts (≈) assume the structure as drawn.

Consider `C[C@H]1[C@H](NC(=O)/C(=N\OC(C)(C)C(=O)O)c2csc(N)n2)C(=O)N1S(=O)(=O)O` [AZTREONAM], for which the MIC in the test on Pseudomonas aeruginosa [1] came to 4 µg/mL (≈ 9.19 µM); against Pseudomonas aeruginosa [2] it was 8 µg/mL (≈ 18.4 µM); in the test on Pseudomonas aeruginosa [3] it was 4 µg/mL (≈ 9.19 µM); in the test on Pseudomonas aeruginosa [4], 128 µg/mL (≈ 294 µM); with Pseudomonas aeruginosa [5], 32 µg/mL (≈ 73.5 µM); in the test on Pseudomonas aeruginosa [6], 32 µg/mL (≈ 73.5 µM). Besides, the MIC came out at 32 µg/mL (≈ 73.5 µM) against Pseudomonas aeruginosa [7]; 32 µg/mL (≈ 73.5 µM) against Pseudomonas aeruginosa [8]; 32 µg/mL (≈ 73.5 µM) in the test with Pseudomonas aeruginosa [9]; 4 µg/mL (≈ 9.19 µM) with Pseudomonas aeruginosa [10]; 8 µg/mL (≈ 18.4 µM) in the test on Pseudomonas aeruginosa [11]; 32 µg/mL (≈ 73.5 µM) with Pseudomonas aeruginosa [12].
Take `CO/N=C(\C(=O)N[C@@H]1C(=O)N2C(C(=O)[O-])=C(C[N+]3(C)CCCC3)CS[C@H]12)c1csc(N)n1`: the MIC stood at 2 µg/mL (≈ 4.16 µM) against Pseudomonas aeruginosa [1]; 8 µg/mL (≈ 16.6 µM) with Pseudomonas aeruginosa [2]; 2 µg/mL (≈ 4.16 µM) against Pseudomonas aeruginosa [3]; 32 µg/mL (≈ 66.6 µM) against Pseudomonas aeruginosa [4]; 32 µg/mL (≈ 66.6 µM) in the test with Pseudomonas aeruginosa [5]; 16 µg/mL (≈ 33.3 µM) in the test on Pseudomonas aeruginosa [6]. The MIC against Pseudomonas aeruginosa [7] amounted to 32 µg/mL (≈ 66.6 µM); in the test on Pseudomonas aeruginosa [8], 32 µg/mL (≈ 66.6 µM); in the test with Pseudomonas aeruginosa [9], 8 µg/mL (≈ 16.6 µM); with Pseudomonas aeruginosa [10], 2 µg/mL (≈ 4.16 µM); with Pseudomonas aeruginosa [11] it was 4 µg/mL (≈ 8.32 µM); in the test on Pseudomonas aeruginosa [12], 8 µg/mL (≈ 16.6 µM).
Regarding `CC(C)(O/N=C(\C(=O)N[C@@H]1C(=O)N2C(C(=O)[O-])=C(C[n+]3ccccc3)CS[C@H]12)c1csc(N)n1)C(=O)O` [CEFTAZIDIME], the Activity in the test with Pseudomonas aeruginosa [13] is recorded as 81%. The MIC in the test on Pseudomonas aeruginosa [14] turned out to be 16 µg/mL (≈ 29.3 µM); against Pseudomonas aeruginosa [15] it was 2 µg/mL (≈ 3.66 µM); in the test with Pseudomonas aeruginosa [1] it was 2 µg/mL (≈ 3.66 µM); against Pseudomonas aeruginosa [2], 16 µg/mL (≈ 29.3 µM); in the test on Pseudomonas aeruginosa [3] it was 2 µg/mL (≈ 3.66 µM); against Pseudomonas aeruginosa [4], 128 µg/mL (≈ 234 µM). In addition, the MIC in the test on Pseudomonas aeruginosa [5] was 32 µg/mL (≈ 58.5 µM); in the test with Pseudomonas aeruginosa [6], 32 µg/mL (≈ 58.5 µM); against Pseudomonas aeruginosa [7], 32 µg/mL (≈ 58.5 µM); with Pseudomonas aeruginosa [8], 32 µg/mL (≈ 58.5 µM); in the test on Pseudomonas aeruginosa [9] it was 32 µg/mL (≈ 58.5 µM); against Pseudomonas aeruginosa [10], 2 µg/mL (≈ 3.66 µM). The MIC with Pseudomonas aeruginosa [16] is 8 µg/mL (≈ 14.6 µM); in the test on Pseudomonas aeruginosa [11], 16 µg/mL (≈ 29.3 µM); against Pseudomonas aeruginosa [12], 32 µg/mL (≈ 58.5 µM).
Regarding `CO[C@@]1(NC(=O)Cc2cccs2)C(=O)N2C(C(=O)O)=C(COC(N)=O)CS[C@@H]21` [CEFOXITIN], the “fold change (FC)” value was determined as 1105 in the test with Pseudomonas aeruginosa [17]; 1014 in the test with Pseudomonas aeruginosa [18]; 134 with Pseudomonas aeruginosa [19]; 232 in the test on Pseudomonas aeruginosa [20]; 1950 in the test with Pseudomonas aeruginosa [21]; 50 in the test on Pseudomonas aeruginosa [22].

Source of the values: ChEMBL document CHEMBL1240405, “Activity of a new cephalosporin, CXA-101 (FR264205), against beta-lactam-resistant Pseudomonas aeruginosa mutants selected in vitro and after antipseudomonal treatment of intensive care unit patients” (2010).
